Tested on: HEK-293T
Test: Multiplex assay against HEK293T
Type: toxicity, cell-based
Conditions: human
Method in brief: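 Cells stained live at seeding with Hoechst33342, BioTracker Green Microtubule Cytoskeleton Dye, MitoTracker Red and Annexin V Alexa Fluor 680 were imaged on a CQ1 microscope at 37°C and 5% CO2 after compound addition. Their classification by CellPathfinder machine-learning gating ran from Hoechst high-intensity objects versus normal cells, to healthy, pyknosed or fragmented nuclei among normal cells, to mitotic or apoptotic among pyknosed cells. Tubulin, mitochondrial-mass and membrane-permeability phenotypes are per cents of healthy-nucleus cells.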

[1] = 12 h, 1 µM, compound concentration 1 uM, replicate 1
[2] = 12 h, 1 µM, compound concentration 1 uM, replicate 2
[3] = 12 h, 10 µM, compound concentration 10 uM, replicate 1
[4] = 12 h, 10 µM, compound concentration 10 uM, replicate 2
[5] = 24 h, 1 µM, compound concentration 1 uM, replicate 1
[6] = 24 h, 1 µM, compound concentration 1 uM, replicate 2
[7] = 24 h, 10 µM, compound concentration 10 uM, replicate 1
[8] = 24 h, 10 µM, compound concentration 10 uM, replicate 2
[9] = 48 h, 1 µM, compound concentration 1 uM, replicate 1
[10] = 48 h, 1 µM, compound concentration 1 uM, replicate 2
[11] = 48 h, 10 µM, compound concentration 10 uM, replicate 1
[12] = 48 h, 10 µM, compound concentration 10 uM, replicate 2

Compound: COc1c(C)cc(NC(=O)c2nn(Cc3ccc(F)cc3)c3c2CN(C(=O)c2ccc[nH]2)C[C@]3(C)C(N)=O)cc1C
- Population Apoptotic (%) [1]: 42%
- Population Fragmented Nuclei (%) [1]: 6%
- Population Healthy Nuclei (%) [1]: 79%
- Population Hoechst High Intensity Objects (%) [1]: 7%
- Population Membrane Permeable-Phenotype (%) [1]: 0%
- Population Mitochondria Different-Phenotype (%) [1]: 51%
- Population Mitotic Cells (%) [1]: 57%
- Population Normal (%) [1]: 92%
- Population Pyknosed Nuclei (%) [1]: 13%
- Population Tubulin-Different-Phenotype (%) [1]: 36%
- Total Cell Count [1]: 426
- Population Apoptotic (%) [2]: 38%
- Population Fragmented Nuclei (%) [2]: 7%
- Population Healthy Nuclei (%) [2]: 75%
- Population Hoechst High Intensity Objects (%) [2]: 5%
- Population Mitochondria Different-Phenotype (%) [2]: 58%
- Population Mitotic Cells (%) [2]: 61%
- Population Normal (%) [2]: 94%
- Population Pyknosed Nuclei (%) [2]: 17%
- Population Tubulin-Different-Phenotype (%) [2]: 29%
- Total Cell Count [2]: 304
- Population Apoptotic (%) [3]: 67%
- Population Fragmented Nuclei (%) [3]: 4%
- Population Healthy Nuclei (%) [3]: 77%
- Population Hoechst High Intensity Objects (%) [3]: 13%
- Population Membrane Permeable-Phenotype (%) [3]: 0%
- Population Mitochondria Different-Phenotype (%) [3]: 90%
- Population Mitotic Cells (%) [3]: 32%
- Population Normal (%) [3]: 86%
- Population Pyknosed Nuclei (%) [3]: 17%
- Population Tubulin-Different-Phenotype (%) [3]: 62%
- Total Cell Count [3]: 383
- Population Apoptotic (%) [4]: 59%
- Population Fragmented Nuclei (%) [4]: 6%
- Population Healthy Nuclei (%) [4]: 71%
- Population Mitochondria Different-Phenotype (%) [4]: 95%
- Population Mitotic Cells (%) [4]: 40%
- Population Pyknosed Nuclei (%) [4]: 21%
- Population Tubulin-Different-Phenotype (%) [4]: 63%
- Total Cell Count [4]: 285
- Population Apoptotic (%) [5]: 21%
- Population Fragmented Nuclei (%) [5]: 7%
- Population Healthy Nuclei (%) [5]: 80%
- Population Hoechst High Intensity Objects (%) [5]: 4%
- Population Membrane Permeable-Phenotype (%) [5]: 0%
- Population Mitochondria Different-Phenotype (%) [5]: 30%
- Population Mitotic Cells (%) [5]: 78%
- Population Normal (%) [5]: 95%
- Population Pyknosed Nuclei (%) [5]: 12%
- Population Tubulin-Different-Phenotype (%) [5]: 24%
- Total Cell Count [5]: 574
- Population Apoptotic (%) [6]: 51%
- Population Fragmented Nuclei (%) [6]: 5%
- Population Healthy Nuclei (%) [6]: 86%
- Population Mitochondria Different-Phenotype (%) [6]: 43%
- Population Mitotic Cells (%) [6]: 48%
- Population Pyknosed Nuclei (%) [6]: 7%
- Population Tubulin-Different-Phenotype (%) [6]: 16%
- Total Cell Count [6]: 422
- Population Apoptotic (%) [7]: 53%
- Population Fragmented Nuclei (%) [7]: 6%
- Population Healthy Nuclei (%) [7]: 73%
- Population Hoechst High Intensity Objects (%) [7]: 11%
- Population Membrane Permeable-Phenotype (%) [7]: 0%
- Population Mitochondria Different-Phenotype (%) [7]: 91%
- Population Mitotic Cells (%) [7]: 46%
- Population Normal (%) [7]: 88%
- Population Pyknosed Nuclei (%) [7]: 19%
- Population Tubulin-Different-Phenotype (%) [7]: 61%
- Total Cell Count [7]: 403
- Population Apoptotic (%) [8]: 67%
- Population Fragmented Nuclei (%) [8]: 5%
- Population Healthy Nuclei (%) [8]: 74%
- Population Hoechst High Intensity Objects (%) [8]: 15%
- Population Mitochondria Different-Phenotype (%) [8]: 92%
- Population Mitotic Cells (%) [8]: 32%
- Population Normal (%) [8]: 84%
- Population Tubulin-Different-Phenotype (%) [8]: 56%
- Total Cell Count [8]: 313
- Population Apoptotic (%) [9]: 21%
- Population Fragmented Nuclei (%) [9]: 11%
- Population Healthy Nuclei (%) [9]: 81%
- Population Hoechst High Intensity Objects (%) [9]: 2%
- Population Membrane Permeable-Phenotype (%) [9]: 1%
- Population Mitochondria Different-Phenotype (%) [9]: 25%
- Population Mitotic Cells (%) [9]: 78%
- Population Normal (%) [9]: 97%
- Population Pyknosed Nuclei (%) [9]: 6%
- Population Tubulin-Different-Phenotype (%) [9]: 18%
- Total Cell Count [9]: 920
- Population Apoptotic (%) [10]: 39%
- Population Fragmented Nuclei (%) [10]: 12%
- Population Hoechst High Intensity Objects (%) [10]: 3%
- Population Mitochondria Different-Phenotype (%) [10]: 28%
- Population Mitotic Cells (%) [10]: 60%
- Population Normal (%) [10]: 96%
- Population Tubulin-Different-Phenotype (%) [10]: 9%
- Total Cell Count [10]: 652
- Population Apoptotic (%) [11]: 60%
- Population Fragmented Nuclei (%) [11]: 8%
- Population Healthy Nuclei (%) [11]: 76%
- Population Hoechst High Intensity Objects (%) [11]: 14%
- Population Membrane Permeable-Phenotype (%) [11]: 0%
- Population Mitochondria Different-Phenotype (%) [11]: 93%
- Population Mitotic Cells (%) [11]: 39%
- Population Normal (%) [11]: 85%
- Population Pyknosed Nuclei (%) [11]: 15%
- Population Tubulin-Different-Phenotype (%) [11]: 66%
- Total Cell Count [11]: 467
- Population Apoptotic (%) [12]: 80%
- Population Fragmented Nuclei (%) [12]: 9%
- Population Healthy Nuclei (%) [12]: 81%
- Population Hoechst High Intensity Objects (%) [12]: 10%
- Population Mitochondria Different-Phenotype (%) [12]: 90%
- Population Mitotic Cells (%) [12]: 19%
- Population Normal (%) [12]: 89%
- Population Pyknosed Nuclei (%) [12]: 9%
- Population Tubulin-Different-Phenotype (%) [12]: 59%
- Total Cell Count [12]: 376

Compound: CSc1ccccc1N1CCN(CCCCCC(=O)NC2CCCc3ccccc32)CC1.Cl (stereo unspecified)
- Population Apoptotic (%) [1]: 45%
- Population Fragmented Nuclei (%) [1]: 6%
- Population Healthy Nuclei (%) [1]: 74%
- Population Hoechst High Intensity Objects (%) [1]: 8%
- Population Membrane Permeable-Phenotype (%) [1]: 0%
- Population Mitochondria Different-Phenotype (%) [1]: 68%
- Population Mitotic Cells (%) [1]: 54%
- Population Normal (%) [1]: 91%
- Population Pyknosed Nuclei (%) [1]: 18%
- Population Tubulin-Different-Phenotype (%) [1]: 59%
- Total Cell Count [1]: 391
- Population Hoechst High Intensity Objects (%) [2]: 12%
- Population Mitochondria Different-Phenotype (%) [2]: 75%
- Population Normal (%) [2]: 87%
- Population Pyknosed Nuclei (%) [2]: 19%
- Population Tubulin-Different-Phenotype (%) [2]: 43%
- Total Cell Count [2]: 322
- Population Apoptotic (%) [3]: 80%
- Population Fragmented Nuclei (%) [3]: 8%
- Population Healthy Nuclei (%) [3]: 68%
- Population Hoechst High Intensity Objects (%) [3]: 15%
- Population Membrane Permeable-Phenotype (%) [3]: 0%
- Population Mitochondria Different-Phenotype (%) [3]: 97%
- Population Mitotic Cells (%) [3]: 20%
- Population Normal (%) [3]: 84%
- Population Pyknosed Nuclei (%) [3]: 22%
- Population Tubulin-Different-Phenotype (%) [3]: 59%
- Total Cell Count [3]: 316
- Population Apoptotic (%) [4]: 79%
- Population Fragmented Nuclei (%) [4]: 5%
- Population Healthy Nuclei (%) [4]: 74%
- Population Hoechst High Intensity Objects (%) [4]: 16%
- Population Normal (%) [4]: 83%
- Population Pyknosed Nuclei (%) [4]: 19%
- Population Tubulin-Different-Phenotype (%) [4]: 65%
- Total Cell Count [4]: 304
- Population Apoptotic (%) [5]: 36%
- Population Fragmented Nuclei (%) [5]: 8%
- Population Healthy Nuclei (%) [5]: 79%
- Population Hoechst High Intensity Objects (%) [5]: 4%
- Population Membrane Permeable-Phenotype (%) [5]: 0%
- Population Mitochondria Different-Phenotype (%) [5]: 50%
- Population Mitotic Cells (%) [5]: 63%
- Population Normal (%) [5]: 95%
- Population Pyknosed Nuclei (%) [5]: 11%
- Population Tubulin-Different-Phenotype (%) [5]: 41%
- Total Cell Count [5]: 508
- Population Apoptotic (%) [6]: 41%
- Population Healthy Nuclei (%) [6]: 75%
- Population Hoechst High Intensity Objects (%) [6]: 7%
- Population Mitochondria Different-Phenotype (%) [6]: 70%
- Population Mitotic Cells (%) [6]: 58%
- Population Normal (%) [6]: 92%
- Population Pyknosed Nuclei (%) [6]: 16%
- Population Tubulin-Different-Phenotype (%) [6]: 44%
- Total Cell Count [6]: 356
- Population Apoptotic (%) [7]: 75%
- Population Fragmented Nuclei (%) [7]: 5%
- Population Healthy Nuclei (%) [7]: 70%
- Population Hoechst High Intensity Objects (%) [7]: 21%
- Population Membrane Permeable-Phenotype (%) [7]: 0%
- Population Mitochondria Different-Phenotype (%) [7]: 98%
- Population Mitotic Cells (%) [7]: 24%
- Population Normal (%) [7]: 78%
- Population Pyknosed Nuclei (%) [7]: 23%
- Population Tubulin-Different-Phenotype (%) [7]: 53%
- Total Cell Count [7]: 303
- Population Apoptotic (%) [8]: 69%
- Population Fragmented Nuclei (%) [8]: 7%
- Population Healthy Nuclei (%) [8]: 73%
- Population Hoechst High Intensity Objects (%) [8]: 20%
- Population Mitochondria Different-Phenotype (%) [8]: 97%
- Population Mitotic Cells (%) [8]: 30%
- Population Normal (%) [8]: 79%
- Population Pyknosed Nuclei (%) [8]: 18%
- Population Tubulin-Different-Phenotype (%) [8]: 48%
- Total Cell Count [8]: 315
- Population Apoptotic (%) [9]: 32%
- Population Fragmented Nuclei (%) [9]: 10%
- Population Healthy Nuclei (%) [9]: 78%
- Population Hoechst High Intensity Objects (%) [9]: 4%
- Population Membrane Permeable-Phenotype (%) [9]: 0%
- Population Mitochondria Different-Phenotype (%) [9]: 39%
- Population Mitotic Cells (%) [9]: 67%
- Population Normal (%) [9]: 95%
- Population Pyknosed Nuclei (%) [9]: 10%
- Population Tubulin-Different-Phenotype (%) [9]: 27%
- Total Cell Count [9]: 747
- Population Apoptotic (%) [10]: 45%
- Population Healthy Nuclei (%) [10]: 76%
- Population Hoechst High Intensity Objects (%) [10]: 6%
- Population Mitochondria Different-Phenotype (%) [10]: 59%
- Population Mitotic Cells (%) [10]: 54%
- Population Normal (%) [10]: 93%
- Population Pyknosed Nuclei (%) [10]: 13%
- Population Tubulin-Different-Phenotype (%) [10]: 31%
- Total Cell Count [10]: 471
- Population Apoptotic (%) [11]: 76%
- Population Fragmented Nuclei (%) [11]: 11%
- Population Healthy Nuclei (%) [11]: 73%
- Population Hoechst High Intensity Objects (%) [11]: 28%
- Population Membrane Permeable-Phenotype (%) [11]: 0%
- Population Mitochondria Different-Phenotype (%) [11]: 97%
- Population Mitotic Cells (%) [11]: 23%
- Population Normal (%) [11]: 71%
- Population Pyknosed Nuclei (%) [11]: 14%
- Population Tubulin-Different-Phenotype (%) [11]: 67%
- Total Cell Count [11]: 365
- Population Apoptotic (%) [12]: 56%
- Population Fragmented Nuclei (%) [12]: 13%
- Population Hoechst High Intensity Objects (%) [12]: 18%
- Population Mitochondria Different-Phenotype (%) [12]: 93%
- Population Mitotic Cells (%) [12]: 43%
- Population Normal (%) [12]: 81%
- Population Pyknosed Nuclei (%) [12]: 13%
- Population Tubulin-Different-Phenotype (%) [12]: 56%
- Total Cell Count [12]: 385
